Experiments:
Format in all cases: functional
DU-145 = assay: Growth inhibition of human DU-145 cells assessed as cell growth at 10 uM incubated for 48 hrs by sulforhodamine B assay relative to control; settings: read-out: Activity
Method in brief: (§1)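 NCI Developmental Therapeutics Program NCI60 panel. Compounds that were active in the 10 µM one-dose screen went on to dose–response testing. Growth at each concentration is expressed relative to untreated control (100%). GI50 (concentration giving 50% of maximal inhibition of proliferation) and TGI (concentration giving total growth inhibition) were derived from the curves.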

SNB-19 [1] = assay: Growth inhibition of human SNB-19 cells assessed as cell growth at 100 uM incubated for 48 hrs by sulforhodamine B assay relative to control; settings: read-out: Activity
HCC 2998 = assay: Growth inhibition of human HCC 2998 cells assessed as cell growth at 10 uM incubated for 48 hrs by sulforhodamine B assay relative to control; settings: read-out: Activity; method in brief: as §1
MDA-MB-231 = assay: Growth inhibition of human MDA-MB-231 cells assessed as cell growth at 10 uM incubated for 48 hrs by sulforhodamine B assay relative to control; settings: read-out: Activity
Method in brief: (§2)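 Submitted to the NCI Developmental Therapeutics Program for the NCI60 human tumour cell line panel. First screen at a single 10 µM concentration. Read-out is growth relative to untreated control cells set at 100%.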

MOLT-4 = assay: Growth inhibition of human MOLT-4 cells assessed as cell growth at 0.01 uM incubated for 48 hrs by sulforhodamine B assay relative to control; settings: read-out: Activity
SK-MEL-2 = assay: Growth inhibition of human SK-MEL-2 cells assessed as cell growth at 10 uM incubated for 48 hrs by sulforhodamine B assay relative to control; settings: read-out: Activity
Method in brief: (§3)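 Run by the NCI Developmental Therapeutics Program as part of its 60-line human tumour panel. Each compound tested at a single 10 µM dose. Growth expressed as % relative to untreated control cells (100%).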

CAKI-1 [2] = assay: Growth inhibition of human CAKI-1 cells assessed as cell growth at 10 uM incubated for 48 hrs by sulforhodamine B assay relative to control; settings: read-out: Activity; method in brief: as §1
LOX IMVI [3] = assay: Growth inhibition of human LOX IMVI cells assessed as cell growth at 0.1 uM incubated for 48 hrs by sulforhodamine B assay relative to control; settings: read-out: Activity
SF-268 = assay: Growth inhibition of human SF-268 cells assessed as cell growth at 10 uM incubated for 48 hrs by sulforhodamine B assay relative to control; settings: read-out: Activity; method in brief: as §3
RPMI-8226 = assay: Growth inhibition of human RPMI-8226 cells assessed as cell growth at 10 uM incubated for 48 hrs by sulforhodamine B assay relative to control; settings: read-out: Activity; method in brief: as §3
K562 = assay: Growth inhibition of human K562 cells assessed as cell growth at 10 uM incubated for 48 hrs by sulforhodamine B assay relative to control; settings: read-out: Activity; method in brief: as §2
TK-10 = assay: Growth inhibition of human TK-10 cells assessed as cell growth at 10 uM incubated for 48 hrs by sulforhodamine B assay relative to control; settings: read-out: Activity; method in brief: as §3
SF-295 = assay: Growth inhibition of human SF-295 cells assessed as cell growth at 0.01 uM incubated for 48 hrs by sulforhodamine B assay relative to control; settings: read-out: Activity
SNB-19 [4] = assay: Growth inhibition of human SNB-19 cells assessed as cell growth at 10 uM incubated for 48 hrs by sulforhodamine B assay relative to control; settings: read-out: Activity; method in brief: as §3
HCT-15 = assay: Growth inhibition of human HCT-15 cells incubated for 48 hrs by sulforhodamine B assay
Method in brief: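 NCI60 panel at the NCI Developmental Therapeutics Program. Only compounds active in the 10 µM screen went to dose-response testing. GI50, the concentration giving 50% of maximal inhibition of proliferation, and TGI, the concentration giving total growth inhibition, were derived from the dose-response curves.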

T47D = assay: Growth inhibition of human T47D cells assessed as cell growth at 10 uM incubated for 48 hrs by sulforhodamine B assay relative to control; settings: read-out: Activity; method in brief: as §3
786-0 = assay: Growth inhibition of human 786-0 cells assessed as cell growth at 10 uM incubated for 48 hrs by sulforhodamine B assay relative to control; settings: read-out: Activity; method in brief: as §1
CAKI-1 [5] = assay: Growth inhibition of human CAKI-1 cells assessed as cell growth at 100 uM incubated for 48 hrs by sulforhodamine B assay relative to control; settings: read-out: Activity; method in brief: as §1
SK-OV-3 = assay: Growth inhibition of human SK-OV-3 cells assessed as cell growth at 10 uM incubated for 48 hrs by sulforhodamine B assay relative to control; settings: read-out: Activity; method in brief: as §3
OVCAR-8 = assay: Growth inhibition of human OVCAR-8 cells assessed as cell growth at 10 uM incubated for 48 hrs by sulforhodamine B assay relative to control; settings: read-out: Activity; method in brief: as §3
SR = assay: Growth inhibition of human SR cells assessed as cell growth at 10 uM incubated for 48 hrs by sulforhodamine B assay relative to control; settings: read-out: Activity; method in brief: as §3
COLO 205 = assay: Growth inhibition of human COLO 205 cells assessed as cell growth at 10 uM incubated for 48 hrs by sulforhodamine B assay relative to control; settings: read-out: Activity; method in brief: as §1
LOX IMVI [6] = assay: Growth inhibition of human LOX IMVI cells assessed as cell growth at 10 uM incubated for 48 hrs by sulforhodamine B assay relative to control; settings: read-out: Activity; method in brief: as §2
NCI-H522 = assay: Growth inhibition of human NCI-H522 cells assessed as cell growth at 10 uM incubated for 48 hrs by sulforhodamine B assay relative to control; settings: read-out: Activity; method in brief: as §2
OVCAR-4 = assay: Growth inhibition of human OVCAR-4 cells assessed as cell growth at 10 uM incubated for 48 hrs by sulforhodamine B assay relative to control; settings: read-out: Activity; method in brief: as §3
SF-539 = assay: Growth inhibition of human SF-539 cells incubated for 48 hrs by sulforhodamine B assay; settings: for CC50: read-out: LC50 (the source's name)
Method in brief: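 NCI DTP 60-line human tumour panel. Dose-response curves were run only for ligands active in the initial 10 µM screen. GI50 (concentration giving 50% of maximal inhibition of proliferation) and TGI (concentration giving total growth inhibition) were derived from these curves.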

HT-29 = assay: Growth inhibition of human HT-29 cells assessed as cell growth at 10 uM incubated for 48 hrs by sulforhodamine B assay relative to control; settings: read-out: Activity; method in brief: as §2
SW-620 = assay: Growth inhibition of human SW-620 cells assessed as cell growth at 10 uM incubated for 48 hrs by sulforhodamine B assay relative to control; settings: read-out: Activity; method in brief: as §3
NCI-H23 = assay: Growth inhibition of human NCI-H23 cells assessed as cell growth at 10 uM incubated for 48 hrs by sulforhodamine B assay relative to control; settings: read-out: Activity; method in brief: as §2
KM12 = assay: Growth inhibition of human KM12 cells assessed as cell growth at 1 uM incubated for 48 hrs by sulforhodamine B assay relative to control; settings: read-out: Activity
ACHN = assay: Growth inhibition of human ACHN cells assessed as cell growth at 10 uM incubated for 48 hrs by sulforhodamine B assay relative to control; settings: read-out: Activity
Method in brief: (§4)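 NCI Developmental Therapeutics Program NCI60 human tumour cell line panel, one-dose primary screen with every compound at 10 µM. Growth is expressed as % of untreated control cells (100%).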

BT-549 = assay: Growth inhibition of human BT-549 cells assessed as cell growth at 10 uM incubated for 48 hrs by sulforhodamine B assay relative to control; settings: read-out: Activity; method in brief: as §4
MCF7 = assay: Growth inhibition of human MCF7 cells assessed as cell growth at 10 uM incubated for 48 hrs by sulforhodamine B assay relative to control; settings: read-out: Activity; method in brief: as §2

| SMILES | growth at 10 µM (DU-145) | growth at 100 µM (SNB-19 [1]) | growth at 10 µM (HCC 2998) | growth at 10 µM (MDA-MB-231) | growth at 0.01 µM (MOLT-4) | growth at 10 µM (SK-MEL-2) | growth at 10 µM (CAKI-1 [2]) | growth at 0.1 µM (LOX IMVI [3]) | growth at 10 µM (SF-268) | growth at 10 µM (RPMI-8226) | growth at 10 µM (K562) | growth at 10 µM (TK-10) | growth at 0.01 µM (SF-295) | growth at 10 µM (SNB-19 [4]) | GI50 (HCT-15) | LC50 (HCT-15) | TGI (HCT-15) | growth at 10 µM (T47D) | growth at 10 µM (786-0) | growth at 100 µM (CAKI-1 [5]) | further results |
| --- | --- | --- | --- | --- | --- | --- | --- | --- | --- | --- | --- | --- | --- | --- | --- | --- | --- | --- | --- | --- | --- |
| Nc1c(C(=O)Nc2ccccc2)sc2nc3c(cc12)CN(Cc1ccccc1)CC3 | 57% | 25% | 76% | 37% | 97% | 70% | 56% | 102% | 38% | 72% | 48% | 19% | 96% | 59% | 24.7 µM | > 100 µM | > 100 µM | 58% | 54% | 36% | growth at 10 µM (SK-OV-3): 12%; growth at 10 µM (OVCAR-8): 59%; growth at 10 µM (SR): 54%; growth at 10 µM (COLO 205): 66%; growth at 10 µM (LOX IMVI [6]): 51%; growth at 10 µM (NCI-H522): 70%; growth at 10 µM (OVCAR-4): 11%; GI50 (SF-539): 2.78 µM; TGI (SF-539): > 100 µM; CC50 (SF-539): > 100 µM; growth at 10 µM (HT-29): 77%; growth at 10 µM (SW-620): 63%; growth at 10 µM (NCI-H23): 63%; growth at 1 µM (KM12): 88%; growth at 10 µM (ACHN): 37%; growth at 10 µM (BT-549): 65%; growth at 10 µM (MCF7): 53% |
| CN1CCc2nc3sc(C(N)=O)c(N)c3c(-c3cccs3)c2C1 | 10% | 14% | 14% | 28% | 99% | -28% | 11% | 83% | 10% | 12% | 30% | 1% | 93% | 19% | 3.31 µM | > 100 µM | > 100 µM | 8% | 19% | 7% | growth at 10 µM (SK-OV-3): 15%; growth at 10 µM (OVCAR-8): 7%; growth at 10 µM (SR): -11%; growth at 10 µM (COLO 205): -54%; growth at 10 µM (LOX IMVI [6]): 3%; growth at 10 µM (NCI-H522): 9%; growth at 10 µM (OVCAR-4): 41%; GI50 (SF-539): 2.35 µM; TGI (SF-539): 6.79 µM; CC50 (SF-539): > 100 µM; growth at 10 µM (HT-29): 7%; growth at 10 µM (SW-620): 7%; growth at 10 µM (NCI-H23): 3%; growth at 1 µM (KM12): 82%; growth at 10 µM (BT-549): 10%; growth at 10 µM (MCF7): 12% |
| COc1cccc(NC(=O)c2sc3nc4c(cc3c2N)CN(Cc2ccccc2)CC4)c1 | 32% | 14% | 49% | 54% | 102% | 51% | 53% | 102% | 18% | 83% | 16% | 28% | 87% | 35% | 0.93 µM | > 100 µM | > 100 µM | 39% | 22% | 11% | growth at 10 µM (SK-OV-3): 11%; growth at 10 µM (OVCAR-8): 28%; growth at 10 µM (SR): 40%; growth at 10 µM (COLO 205): 44%; growth at 10 µM (LOX IMVI [6]): 27%; growth at 10 µM (NCI-H522): 61%; growth at 10 µM (OVCAR-4): 13%; GI50 (SF-539): 1.99 µM; TGI (SF-539): 6.56 µM; CC50 (SF-539): 36.4 µM; growth at 10 µM (HT-29): 16%; growth at 10 µM (SW-620): 30%; growth at 10 µM (NCI-H23): 43%; growth at 1 µM (KM12): 64%; growth at 10 µM (ACHN): 14%; growth at 10 µM (BT-549): 23%; growth at 10 µM (MCF7): 21% |

From ChEMBL document CHEMBL4715736, “Identification of anticancer agents based on the thieno[2,3-b]pyridine and 1H-pyrazole molecular scaffolds” (2016)
